Measured values as given in ChEMBL document CHEMBL5705899 (Biochem J, 2014).
Calls of active or inactive are those of the source. No cut-off for these calls is given here.

Key:
[1] = target: Ephrin type-B receptor 3 (Homo sapiens) (UniProt P54753); test: Inhibition of recombinant human N-terminal His6-tagged EPHB3 (561 to 998 residues) expressed in Escherichia coli assessed as remaining activity at 1 uM using Poly(Glu, Tyr) as substrate incubated for 30 mins in presence of [gamma-33P]ATP by filter binding method relative to control
Chain of Ephrin type-B receptor 3 (Homo sapiens) (P54753 whole entry, the tested form may be a part): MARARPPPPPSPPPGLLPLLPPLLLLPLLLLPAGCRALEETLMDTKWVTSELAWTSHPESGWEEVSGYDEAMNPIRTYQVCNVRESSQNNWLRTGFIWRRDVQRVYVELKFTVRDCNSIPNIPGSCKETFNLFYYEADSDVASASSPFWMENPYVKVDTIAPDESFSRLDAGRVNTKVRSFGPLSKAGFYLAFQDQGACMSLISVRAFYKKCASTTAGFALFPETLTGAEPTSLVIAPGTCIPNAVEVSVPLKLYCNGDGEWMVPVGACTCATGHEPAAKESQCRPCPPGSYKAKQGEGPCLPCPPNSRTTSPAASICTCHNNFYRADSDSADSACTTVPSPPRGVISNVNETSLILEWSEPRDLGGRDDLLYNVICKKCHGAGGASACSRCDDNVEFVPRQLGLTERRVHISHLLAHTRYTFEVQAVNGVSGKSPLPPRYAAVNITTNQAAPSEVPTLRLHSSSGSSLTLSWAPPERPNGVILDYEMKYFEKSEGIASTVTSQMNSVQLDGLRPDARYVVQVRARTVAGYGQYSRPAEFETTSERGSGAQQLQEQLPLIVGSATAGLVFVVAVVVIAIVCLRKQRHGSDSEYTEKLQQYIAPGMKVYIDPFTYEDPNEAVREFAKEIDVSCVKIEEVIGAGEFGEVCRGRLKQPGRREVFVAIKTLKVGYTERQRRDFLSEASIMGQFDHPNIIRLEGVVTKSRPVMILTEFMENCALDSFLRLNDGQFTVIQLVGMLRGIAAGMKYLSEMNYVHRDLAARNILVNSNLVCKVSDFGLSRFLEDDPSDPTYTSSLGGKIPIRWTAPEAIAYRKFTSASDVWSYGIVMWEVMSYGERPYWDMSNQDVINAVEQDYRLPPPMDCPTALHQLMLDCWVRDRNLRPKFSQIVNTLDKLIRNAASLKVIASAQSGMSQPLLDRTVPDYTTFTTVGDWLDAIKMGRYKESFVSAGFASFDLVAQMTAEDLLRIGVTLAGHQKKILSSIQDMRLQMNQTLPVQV

[2] = target: Maternal embryonic leucine zipper kinase (Homo sapiens) (UniProt Q14680); test: (§1) Inhibition of recombinant human N-terminal GST/C-terminal His6-tagged MELK (2 to 651 residues) expressed in Escherichia coli assessed as remaining activity at 1 uM using KKLNRTLSFAEPG as substrate incubated for 30 mins in presence of [gamma-33P]ATP by filter binding method relative to control
[3] = target: Inhibitor of nuclear factor kappa-B kinase subunit beta (Homo sapiens) (UniProt O14920); test: Inhibition of recombinant human N-terminal His6-tagged IKKbeta (1 to 736 residues) expressed in baculovirus infected Sf21 cells assessed as remaining activity at 1 uM using LDDRHDSGLDSMKDEEY as substrate incubated for 30 mins in presence of [gamma-33P]ATP by filter binding method relative to control
[4] = target: Ribosomal protein S6 kinase alpha-5 (Homo sapiens) (UniProt O75582); details: Sf21, dose 1.0 µM, time 30.0 min
[5] = target: Tyrosine-protein kinase JAK2 (Homo sapiens) (UniProt O60674); test: Inhibition of JAK2 (unknown origin) assessed as remaining activity at 1 uM relative to control
Chain of Tyrosine-protein kinase JAK2 (Homo sapiens) (O60674 whole entry): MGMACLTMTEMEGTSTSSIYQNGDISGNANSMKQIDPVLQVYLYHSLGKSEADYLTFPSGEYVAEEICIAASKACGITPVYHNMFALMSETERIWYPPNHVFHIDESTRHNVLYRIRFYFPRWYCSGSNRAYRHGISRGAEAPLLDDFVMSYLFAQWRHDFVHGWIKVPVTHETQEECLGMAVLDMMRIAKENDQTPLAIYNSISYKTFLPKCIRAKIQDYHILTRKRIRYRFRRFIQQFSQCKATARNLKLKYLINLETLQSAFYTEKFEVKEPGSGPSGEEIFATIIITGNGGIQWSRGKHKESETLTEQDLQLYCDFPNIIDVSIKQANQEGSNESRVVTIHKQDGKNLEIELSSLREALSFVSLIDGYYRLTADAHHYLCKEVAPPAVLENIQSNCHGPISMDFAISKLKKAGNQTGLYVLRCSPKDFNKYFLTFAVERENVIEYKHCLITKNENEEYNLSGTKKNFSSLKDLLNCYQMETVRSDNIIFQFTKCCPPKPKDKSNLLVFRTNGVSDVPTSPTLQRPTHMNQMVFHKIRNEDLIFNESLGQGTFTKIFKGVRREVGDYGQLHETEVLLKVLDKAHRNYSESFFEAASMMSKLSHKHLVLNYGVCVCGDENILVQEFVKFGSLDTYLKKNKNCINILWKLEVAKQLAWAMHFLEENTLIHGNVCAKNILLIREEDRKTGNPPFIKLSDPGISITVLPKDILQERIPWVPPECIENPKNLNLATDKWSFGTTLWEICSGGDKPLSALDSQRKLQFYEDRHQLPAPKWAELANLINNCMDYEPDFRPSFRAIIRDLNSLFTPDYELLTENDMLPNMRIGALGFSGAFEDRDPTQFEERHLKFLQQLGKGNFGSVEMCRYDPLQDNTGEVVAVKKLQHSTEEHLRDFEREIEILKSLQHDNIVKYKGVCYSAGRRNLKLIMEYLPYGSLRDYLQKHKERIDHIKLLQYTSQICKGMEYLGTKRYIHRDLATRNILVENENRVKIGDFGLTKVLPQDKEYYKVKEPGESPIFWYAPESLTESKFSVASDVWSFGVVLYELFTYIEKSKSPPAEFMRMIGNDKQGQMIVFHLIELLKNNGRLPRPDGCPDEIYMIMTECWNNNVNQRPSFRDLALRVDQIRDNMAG
Method in brief: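 Dundee panel of 140 protein kinases, tested at a single 1 μM concentration. Each assay was run in triplicate. Remaining activity is expressed relative to a control reaction without inhibitor, as mean ± S.D. Conditions for each kinase were those of the screening centre.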

[6] = target: CDK2/Cyclin A2 (Homo sapiens) (UniProt P24941+P20248); test: as §1, with “GST-tagged CDK2” for “GST/C-terminal His6-tagged MELK”, “298 residues)/N-terminal GST-tagged Cyclin A2 (171 to 432” for “651”, “YSPTSPSYSPTSPSYSPTSPKKK” for “KKLNRTLSFAEPG”
[7] = target: Ephrin type-A receptor 5 (Homo sapiens) (UniProt P54756); test: Inhibition of human EPHA5 at 1 uM using polyEY as substrate in presence of 33P-ATP by ProQinase assay
Chain of Ephrin type-A receptor 5 (Homo sapiens) (P54756 whole entry): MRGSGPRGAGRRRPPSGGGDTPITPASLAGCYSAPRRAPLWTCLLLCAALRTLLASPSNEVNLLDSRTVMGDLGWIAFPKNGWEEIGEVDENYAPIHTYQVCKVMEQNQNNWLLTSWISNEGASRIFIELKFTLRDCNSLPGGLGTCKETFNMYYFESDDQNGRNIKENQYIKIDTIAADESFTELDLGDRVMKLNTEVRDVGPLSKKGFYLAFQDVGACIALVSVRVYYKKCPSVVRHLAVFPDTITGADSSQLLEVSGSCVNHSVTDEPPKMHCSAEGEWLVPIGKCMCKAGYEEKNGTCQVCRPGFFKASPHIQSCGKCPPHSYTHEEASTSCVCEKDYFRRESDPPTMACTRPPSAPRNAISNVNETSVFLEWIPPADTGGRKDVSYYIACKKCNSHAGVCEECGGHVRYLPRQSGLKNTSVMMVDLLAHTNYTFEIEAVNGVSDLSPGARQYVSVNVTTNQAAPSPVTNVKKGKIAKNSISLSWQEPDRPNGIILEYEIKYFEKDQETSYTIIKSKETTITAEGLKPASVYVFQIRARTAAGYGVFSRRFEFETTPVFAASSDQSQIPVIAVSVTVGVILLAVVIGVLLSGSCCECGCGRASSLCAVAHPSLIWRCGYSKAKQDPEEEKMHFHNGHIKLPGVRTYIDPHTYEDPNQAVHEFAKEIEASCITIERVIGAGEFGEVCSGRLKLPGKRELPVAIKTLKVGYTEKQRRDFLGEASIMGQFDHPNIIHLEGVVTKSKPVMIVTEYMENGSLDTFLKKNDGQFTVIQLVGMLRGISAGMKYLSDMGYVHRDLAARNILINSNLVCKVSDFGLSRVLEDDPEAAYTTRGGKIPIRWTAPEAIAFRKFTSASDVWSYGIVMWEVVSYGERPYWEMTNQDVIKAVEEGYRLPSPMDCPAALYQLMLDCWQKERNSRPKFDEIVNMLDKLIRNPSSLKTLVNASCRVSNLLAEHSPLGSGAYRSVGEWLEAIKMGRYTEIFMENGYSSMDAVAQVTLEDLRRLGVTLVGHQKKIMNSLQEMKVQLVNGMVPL

[8] = target: Ephrin type-A receptor 1 (Homo sapiens) (UniProt P21709); test: Inhibition of human EPHA1 at 1 uM using polyEY as substrate in presence of 33P-ATP by ProQinase assay
[9] = target: CDK1/Cyclin E (Homo sapiens) (UniProt P06493+P24864); test: Inhibition of human CDK1/Cyclin E1at 1 uM using RBER-CHKtide as substrate in presence of 33P-ATP by ProQinase assay; format: protein-complex assay
[10] = target: Fibroblast growth factor receptor 1 (Homo sapiens) (UniProt P11362); test: Inhibition of human FGFR1 at 1 uM using polyEy as substrate in presence of 33P-ATP by ProQinase assay
[11] = target: Dual specificity tyrosine-phosphorylation-regulated kinase 1B (Homo sapiens) (UniProt Q9Y463); test: Inhibition of human DYRK1B at 1 uM using RBER-CHKtide as substrate in presence of 33P-ATP by ProQinase assay
Chain of Dual specificity tyrosine-phosphorylation-regulated kinase 1B (Homo sapiens) (Q9Y463 whole entry, looked up): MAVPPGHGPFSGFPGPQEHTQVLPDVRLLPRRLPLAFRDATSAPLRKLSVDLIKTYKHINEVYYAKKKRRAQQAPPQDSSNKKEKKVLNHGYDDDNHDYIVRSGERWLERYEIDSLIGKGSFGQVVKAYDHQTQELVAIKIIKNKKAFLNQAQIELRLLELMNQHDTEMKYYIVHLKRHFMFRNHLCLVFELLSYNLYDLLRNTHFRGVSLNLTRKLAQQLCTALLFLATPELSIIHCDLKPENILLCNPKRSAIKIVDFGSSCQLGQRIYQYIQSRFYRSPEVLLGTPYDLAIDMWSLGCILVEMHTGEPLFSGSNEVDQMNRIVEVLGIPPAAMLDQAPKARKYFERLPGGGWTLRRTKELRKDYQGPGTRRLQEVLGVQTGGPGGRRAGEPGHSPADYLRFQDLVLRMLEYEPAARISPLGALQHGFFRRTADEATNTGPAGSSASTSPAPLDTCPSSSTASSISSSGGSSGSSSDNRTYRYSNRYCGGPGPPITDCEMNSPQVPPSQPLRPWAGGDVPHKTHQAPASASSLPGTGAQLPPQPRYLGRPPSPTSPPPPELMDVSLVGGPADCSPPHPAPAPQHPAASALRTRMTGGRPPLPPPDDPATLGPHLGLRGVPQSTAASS

[12] = target: Mitogen-activated protein kinase kinase kinase 20 (Homo sapiens) (UniProt Q9NYL2); test: Inhibition of human ZAK at 1 uM using MBP as substrate in presence of 33P-ATP by ProQinase assay
[13] = target: Serine/threonine-protein kinase 3 (Homo sapiens) (UniProt Q13188); test: Inhibition of human MST2 at 1 uM using RB-CTF as substrate in presence of 33P-ATP by ProQinase assay
[14] = target: Homeodomain-interacting protein kinase 1 (Homo sapiens) (UniProt Q86Z02); test: Inhibition of human HIPK1 at 1 uM using RBER-CHKtide as substrate in presence of 33P-ATP by ProQinase assay
[15] = target: Protein kinase C theta type (Homo sapiens) (UniProt Q04759); test: Inhibition of human PKCtheta at 1 uM using 3xChocktide-PKC as substrate in presence of 33P-ATP by ProQinase assay
Chain of Protein kinase C theta type (Homo sapiens) (Q04759 whole entry, looked up): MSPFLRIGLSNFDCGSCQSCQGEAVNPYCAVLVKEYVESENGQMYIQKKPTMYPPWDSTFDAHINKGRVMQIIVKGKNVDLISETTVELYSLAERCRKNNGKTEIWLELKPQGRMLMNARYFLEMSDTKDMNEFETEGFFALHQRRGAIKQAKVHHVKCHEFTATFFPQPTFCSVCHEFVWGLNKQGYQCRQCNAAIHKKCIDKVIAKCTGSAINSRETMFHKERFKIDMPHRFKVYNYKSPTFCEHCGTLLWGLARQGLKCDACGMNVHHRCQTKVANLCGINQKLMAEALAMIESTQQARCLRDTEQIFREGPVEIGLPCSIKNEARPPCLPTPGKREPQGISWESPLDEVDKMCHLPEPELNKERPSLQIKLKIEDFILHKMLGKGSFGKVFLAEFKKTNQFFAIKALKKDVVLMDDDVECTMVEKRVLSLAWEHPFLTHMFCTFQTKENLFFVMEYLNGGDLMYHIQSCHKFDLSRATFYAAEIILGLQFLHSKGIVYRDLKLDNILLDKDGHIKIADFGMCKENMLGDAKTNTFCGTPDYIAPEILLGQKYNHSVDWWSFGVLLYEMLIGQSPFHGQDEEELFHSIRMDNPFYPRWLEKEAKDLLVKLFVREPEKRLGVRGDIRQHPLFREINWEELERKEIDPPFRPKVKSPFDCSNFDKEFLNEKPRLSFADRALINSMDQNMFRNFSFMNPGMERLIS

[16] = target: RAC-alpha serine/threonine-protein kinase (Homo sapiens) (UniProt P31749); test: Inhibition of human AKT1 at 1 uM using RBER-GSK3 as substrate in presence of 33P-ATP by ProQinase assay
[17] = target: Myosin light chain kinase 2, skeletal/cardiac muscle (Homo sapiens) (UniProt Q9H1R3); test: Inhibition of human MYLK2 at 1 uM using RB-S6P as substrate in presence of 33P-ATP by ProQinase assay
Chain of Myosin light chain kinase 2, skeletal/cardiac muscle (Homo sapiens) (Q9H1R3 whole entry): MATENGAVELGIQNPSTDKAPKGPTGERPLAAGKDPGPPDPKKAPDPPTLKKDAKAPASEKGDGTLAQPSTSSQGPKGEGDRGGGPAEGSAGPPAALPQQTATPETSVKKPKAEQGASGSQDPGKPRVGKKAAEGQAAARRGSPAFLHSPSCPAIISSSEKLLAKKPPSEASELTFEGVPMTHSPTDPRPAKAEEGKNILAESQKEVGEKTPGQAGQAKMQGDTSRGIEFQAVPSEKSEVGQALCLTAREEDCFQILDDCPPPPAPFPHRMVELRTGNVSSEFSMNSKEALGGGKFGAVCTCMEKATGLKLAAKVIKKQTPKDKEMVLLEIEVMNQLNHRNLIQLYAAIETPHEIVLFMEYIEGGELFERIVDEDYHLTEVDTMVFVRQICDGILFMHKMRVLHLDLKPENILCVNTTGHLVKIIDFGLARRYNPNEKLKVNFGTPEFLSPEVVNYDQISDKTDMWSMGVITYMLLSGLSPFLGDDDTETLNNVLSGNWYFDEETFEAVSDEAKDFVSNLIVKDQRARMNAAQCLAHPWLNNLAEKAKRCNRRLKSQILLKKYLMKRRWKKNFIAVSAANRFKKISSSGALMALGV

[18] = test system: Dual specificity mitogen-activated protein kinase kinase 6 (Homo sapiens), P52564 [S207D,T211D]; test: Inhibition of human MKK6 S207D/T211D double mutant at 1 uM using p38-alpha KA as substrate in presence of 33P-ATP by ProQinase assay
[19] = target: Calcium/calmodulin-dependent protein kinase type II subunit beta (Homo sapiens) (UniProt Q13554); test: Inhibition of human CAMK2B at 1 uM using RBER-CHKtide as substrate in presence of 33P-ATP by ProQinase assay
[20] = target: Choline kinase alpha (Homo sapiens) (UniProt P35790); test: Inhibition of recombinant human N-terminal GST-tagged CHKalpha (1 to 457 residues) expressed in Escherichia coli at 1 uM using choline chloride as substrate incubated for 40 mins by ADP-Glo assay
[21] = target: Sphingosine kinase 1 (Homo sapiens) (UniProt Q9NYA1); test: Inhibition of recombinant human N-terminal His6-tagged SPHK1 (1 to 384 residues) expressed in baculovirus expression system at 1 uM using sphingosine as substrate incubated for 40 mins by ADP-Glo assay
[22] = target: Phosphatidylinositol 4,5-bisphosphate 3-kinase catalytic subunit gamma isoform (Homo sapiens, UniProt P48736); test: Inhibition of recombinant human N-terminal His6-tagged PI3Kgamma (2 to 1102 residues) expressed in baculovirus expression system at 1 uM using diC8 PIP2 as substrate incubated for 75 mins by ADP-Glo assay
[23] = target: Phosphatidylinositol 4,5-bisphosphate 3-kinase catalytic subunit alpha isoform (Homo sapiens, UniProt P42336); test: Inhibition of PI3Kalpha (unknown origin) using PtdIns(4,5)P2 as substrate preincubated for 20 mins followed by substrate addition and measured after 80 mins by Kinase-Glo assay
Method in brief: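 PIK3CA at 20 nM in 50 mM Tris/HCl pH 7.4, 0.05% CHAPSO, 10 mM MgCl2 and 2.1 mM DTT was pre-incubated with inhibitor at varying concentrations for 20 min. Then 80 μM PtdIns(4,5)P2 and 8 μM ATP (below apparent Km) were added, with 2% DMSO final. The reaction ran 80 min at ambient temperature, followed by Kinase-Glo Plus for 20 min and a luminescence read.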

[24] = target: PI3K p110 beta/p85 alpha (Homo sapiens, UniProt P42338); test: Inhibition of human PIK3CB/PIK3R1 using PIP2/PS as substrate by ADP-Glo assay; format: protein-complex assay

CC(C)(O)CNc1ncc(-c2ccnc(Nc3ccnc(Cl)c3)n2)c(CC2CC2)n1
Activity [1]: 111% | Activity [2]: 108% | Activity [3]: 106% | Activity [4]: 105% | Activity [5]: 93% | Activity [6]: 88% | inhibition [7]: inactive | inhibition [8]: inactive | inhibition [9]: inactive | inhibition [10]: inactive | inhibition [11]: inactive | inhibition [12]: inactive | inhibition [13]: inactive | inhibition [14]: inactive | inhibition [15]: inactive | inhibition [16]: inactive | inhibition [17]: inactive | inhibition [18]: inactive | inhibition [19]: inactive | inhibition [20]: inactive | inhibition [21]: inactive | inhibition [22]: inactive | IC50 [23]: 8.04 µM | IC50 [24]: > 10 µM
